Screening data as filed in PubChem.
miR-122 sensor: inhibitors of miR-122 in Huh7 cells; activation (reporter increase), % at 12.5 µM; AID 602342; 340,000 tested, 0.3% active; Huh7 miR-122 Renilla luciferase sensor, 48 h; neutral wells = 0, positive control = 100;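 active = mean replicate activation score at least 90 and every replicate individually at or above 90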;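 note: higher luciferase means less miR-122 activity so hits act as miR-122 inhibitors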
NR2E3 ag-1: activates human NR2E3 receptor | 360,000 tested, 0.35% active | AID 602229 | inhibition of corepressor binding, % at 3.98 µM | CHO-S Gal4-NCOR/VP16-NR2E3 two-hybrid, luciferase;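 active = inhibition above the mean of all tested compounds plus 3 SD, cut at about 70% in these data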;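 note: higher means lower luciferase signal from less NR2E3 corepressor binding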
Target sequence (Q9Y5X4 whole entry, looked up, the tested form may be a part): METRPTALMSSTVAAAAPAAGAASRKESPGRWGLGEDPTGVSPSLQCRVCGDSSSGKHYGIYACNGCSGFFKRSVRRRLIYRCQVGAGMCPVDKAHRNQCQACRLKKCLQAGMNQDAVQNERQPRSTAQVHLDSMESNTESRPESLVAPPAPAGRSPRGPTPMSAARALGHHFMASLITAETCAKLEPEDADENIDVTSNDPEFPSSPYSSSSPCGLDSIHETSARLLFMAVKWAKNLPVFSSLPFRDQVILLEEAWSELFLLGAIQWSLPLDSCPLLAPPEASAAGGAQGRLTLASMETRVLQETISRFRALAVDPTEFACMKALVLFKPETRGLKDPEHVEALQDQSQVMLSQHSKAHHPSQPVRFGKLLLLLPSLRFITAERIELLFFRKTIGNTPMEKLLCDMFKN
697 NFkB inh: inhibitors of the PMA/ionomycin-induced NF-kB reporter in 697 B cells | inhibition, % at 4 µM | 330,000 tested, 0.33% active | 697 B-cell NF-kB luciferase reporter, 16 h | AID 435022; in the data active = inhibition above about 35%
NR2E3 ag-2: agonists of human nuclear receptor NR2E3 | Q9Y5X4 | GST-NR2E3/biotin-RetCOR TR-FRET, 1536-well | inhibition of corepressor binding, % at 4.78 µM | 320,000 tested, 0.12% active | AID 2300;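 active = percent inhibition above the cutoff of mean plus 3 SD of all tested compounds, set per screening campaign, cut at about 20% in these data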
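System: GST-NR2E3 and biotin-RetCOR proteins; probe or stimulus: 7 nM biotin-RetCOR; doses: compound at 4.8 µM, single dose; schedule: Compound–protein incubation for 5 h at 4 °C; detection: time-resolved FRET; read-out: percent inhibition; controls: biotin wells as high control, 0.6% DMSO wells as low control; format: 1536-well plates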
FGF22 binding: shifts melting point of recombinant human FGF22 | 340,000 tested, 1.5% active | recombinant FGF22 thermal shift, SYPRO orange fluorescence; percent of sucrose octasulfate shift, DMSO zero | AID 651658 | activity (Tm shift, normalised), % at 9.99 µM;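 active = mean Tm shift, scaled 0 neutral to 100 positive control, at about 1.3% or above, every replicate too, limit read from the data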
Target sequence (Q9HCT0 whole entry, looked up): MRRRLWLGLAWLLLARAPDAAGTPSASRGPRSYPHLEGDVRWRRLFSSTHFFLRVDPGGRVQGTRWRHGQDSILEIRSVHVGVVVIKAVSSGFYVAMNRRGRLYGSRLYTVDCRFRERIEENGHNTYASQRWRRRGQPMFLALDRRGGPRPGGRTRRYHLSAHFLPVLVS
Jurkat NFkB inh: inhibitors of the PMA/ionomycin-induced NF-kB reporter in Jurkat cells; inhibition, % at 4 µM; PMA/ionomycin-induced NF-kB luciferase reporter, luminescence; 330,000 tested, 0.53% active; in the data active = inhibition above about 50%
Jurkat NFkB conf: inhibitors of the PMA/ionomycin-induced NF-kB reporter in Jurkat cells, retest. inhibition, % at 4 µM. shares compounds with Jurkat NFkB inh. Jurkat NF-kB luciferase, 16 h. 2,700 tested, 27% active;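 active = inhibition reaching about 45% at 4 µM in either replicate, limit read from the data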
Numbers stand for hits; . = inactive; / = no result given. A selection: hits, their analogues and other compounds. The true share with any hit is near 2.2%.

SMILES | miR-122 sensor | NR2E3 ag-1 | 697 NFkB inh | NR2E3 ag-2 | FGF22 binding | Jurkat NFkB inh | Jurkat NFkB conf
COc1ccccc1CNc1nc(NCc2ccc(C(C)C)cc2)c2sccc2n1 | . | . | / | / | . | / | /
CC1=C(C(=O)OCc2ccc3c(c2)OCO3)C(c2ccc(Cl)cc2)NC(=O)N1 (stereo not given) | / | . | . | . | . | 71 | 64
CCCCC(=O)NC(c1ccc(N(CC)CC)cc1)c1ccc2cccnc2c1O (stereo not given) | / | . | . | . | . | 64.2 | 76.0
O=[N+]([O-])c1ccc(N=Nc2ncc[nH]2)cc1 | / | . | . | / | . | 82 | .
C[C@H]1CN([C@@H](C)CO)C(=O)c2cc(NC(=O)C3CCCCC3)ccc2O[C@H]1CN(C)C(=O)Nc1cccc2ccccc12 | . | / | / | / | . | / | /
Cc1ccsc1/C=N/Nc1cccc(C(=O)O)c1 | / | . | . | . | . | 56 | .
COc1ccc(N=Cc2ccccc2O)cc1 | . | . | / | / | / | / | /
COc1ccc(S(=O)(=O)N(C)C[C@H]2OCCCC[C@@H](C)Oc3ccc(NS(=O)(=O)c4ccc(F)cc4)cc3C(=O)N([C@H](C)CO)C[C@H]2C)cc1 | . | / | / | / | . | / | /
COCCNC(=O)C(=O)Nc1ccc2c(c1)N(S(=O)(=O)c1cccs1)CCC2 | . | . | . | . | . | 60 | .
CCCC(=O)NC(c1ccc(Cl)cc1)c1ccc2cccnc2c1O (stereo not given) | . | . | . | . | . | . | /
CCCCN1C(=O)C(CC(=O)NCc2ccco2)CC(C(=O)N(C)C)=C1C (stereo not given) | . | . | / | / | . | / | /
C[C@@H]1CN([C@@H](C)CO)C(=O)c2cc(-c3ccc(C#N)cc3)cnc2O[C@@H]1CN(C)CC1CC1 | . | / | / | / | / | / | /
O=C(Nc1ccccc1F)N1C[C@@H]2[C@H](c3ccccc31)[C@H](CO)N2C(=O)c1ccccc1F | . | / | / | / | . | / | /
O=C(C1CCC1)N1CC2(C1)[C@@H](c1ccccc1)[C@@H](CO)N2C(=O)NC1CCCC1 | / | / | / | / | . | / | /
COc1cc(-c2cc(=O)c3c(C)cc(O)cc3o2)cc(OC)c1OC | / | . | / | / | . | / | /
C/C(=N\NC(=O)c1cccc2ccccc12)c1ccccn1 | . | . | . | / | . | 95.3 | .
Nc1ccc(-c2nc3cc(N)ccc3o2)cc1 | . | . | . | . | . | . | /
COC(=O)Nc1nc2ccc(-c3n[nH]c(=O)c4ccccc34)cc2[nH]1 | . | . | . | . | / | 71 | .
CC(C)NC(=O)N1[C@@H]2Cn3c(cccc3=O)[C@H]1[C@@H](C(=O)N1CCC(Cc3ccccc3)CC1)[C@@H]2CO | / | / | / | / | . | / | /
COc1ccc(N(CC(=O)Nc2cc(Cl)ccc2OC)S(=O)(=O)c2c(C)noc2C)cc1 | . | . | . | . | / | 69 | .
CC(O)(c1cccnc1)c1nc(-c2cccc(F)c2)cs1 (stereo not given) | . | . | / | / | . | / | /
Cc1ccc(C(=O)Nc2ncc(Cc3ccc(SC(F)F)cc3)s2)cc1 | . | . | . | . | . | 64.4 | 47.5
Cc1ccc(S(=O)(=O)Nc2ccc3c(c2)C(=O)N([C@@H](C)CO)C[C@@H](C)[C@@H](CN(C)Cc2ccc4c(c2)OCO4)O3)cc1 | . | / | / | / | . | / | /
COc1ccc(Nc2nc(-c3sc(C)nc3C)cs2)cc1 | . | . | . | . | . | 51 | .
COC(=O)c1ccc(Oc2cc(C)nc(SC)n2)cc1 | . | . | . | . | / | 55 | .
SMILES | miR-122 sensor | NR2E3 ag-1 | 697 NFkB inh | NR2E3 ag-2 | FGF22 binding | Jurkat NFkB inh | Jurkat NFkB conf
CCN(CC)CCNC1=NCCn2c1cc1cc(OC)ccc12 | . | . | . | . | / | . | /
CC(=O)Nc1sc2c(c1-c1nc3ccccc3s1)CCN(C(C)C)C2 | / | . | . | . | / | 83.7 | .
C[C@@H]1CCCCO[C@@H](CN(C)Cc2ccc3c(c2)OCO3)[C@H](C)CN([C@@H](C)CO)C(=O)c2cc(NC(=O)Nc3ccc4c(c3)OCO4)ccc2O1 | . | / | / | / | . | / | /
O=C(C[C@H]1C[C@H]2c3cc(NC(=O)Nc4ccccc4F)ccc3O[C@H]2[C@H](CO)O1)NCc1cc(F)ccc1F | . | / | / | / | . | / | /
O=C1/C(=C\c2ccccc2)CCc2c1[nH]c1ccccc21 | . | . | . | . | / | . | /
CCOC(=O)N1CCN(C(=O)CNC(=O)c2nn(-c3ccc(OC)cc3OC)c(=O)c3ccccc23)CC1 | . | . | . | . | . | . | /
O=C(NCc1ccco1)C1CC(c2ccc(Cl)c(Cl)c2)=NO1 (stereo not given) | / | . | . | . | . | 52 | .
COc1ccc(OC)c2c1C(=O)c1ccccc1C2=O | / | / | . | . | / | . | /
COc1cc(C(=O)OCCc2cc3ccccc3c(=O)o2)cc(OC)c1OC | / | . | . | . | . | 58 | 58
C/C(=N\NC(=O)c1ccccc1Cl)c1ccccn1 | . | . | . | . | . | 88.8 | .
O=C(Nc1cccc2ccccc12)OC1C=CS(=O)(=O)C1 (stereo not given) | . | . | . | . | / | 90 | 65
C[C@H]1CN([C@@H](C)CO)C(=O)c2c(c3ccccc3n2C)-c2ccccc2CO[C@@H]1CN(C)S(C)(=O)=O | / | / | / | / | . | / | /
COc1ccc(C)cc1NC(=O)CSc1nnc(-c2ccc(Br)cc2)o1 | . | . | . | . | . | . | /
Clc1ccc(-c2noc(CN3CCOCC3)n2)cc1 | . | . | . | . | / | . | /
N=c1c2c(-c3ccccc3)c(-c3ccccc3)n(Cc3ccco3)c2ncn1CCCO | . | . | . | . | . | 56 | .
C[C@@H]1CCCCO[C@@H](CN(C)S(=O)(=O)c2ccccc2)[C@H](C)CN([C@@H](C)CO)C(=O)c2cc(NS(=O)(=O)c3cn(C)cn3)ccc2O1 | . | / | / | / | . | / | /
COc1ccc([C@H]2CC(=O)C=C(c3c(OC)cccc3OC)C2)cc1 | / | . | . | . | . | 57 | 51
O=C(C1=C(O)C(=O)N(Cc2ccco2)C1c1cccc(O)c1)c1ccco1 (stereo not given) | . | . | . | . | . | . | /
Cc1ccc(-c2ccccc2[C@@H]2C[C@H]3CN(C)C(=O)[C@]34CCCN24)o1 | . | . | . | . | . | . | /
Nc1ccc(C(=O)Nc2nc3ccccc3s2)cc1 | . | . | . | . | . | . | .
Cc1cc(=O)oc2n[nH]c(-c3ccccc3)c12 | . | . | . | . | / | . | /
O=C(Nc1ccccc1)c1cc(-c2ccccc2Cl)no1 | . | . | . | . | / | . | .
O=C(c1ccco1)n1c(=S)nc2ccccn21 | / | . | . | . | / | . | /
O=C(C1CC1)N1CC2(C1)[C@H](c1ccccc1)[C@@H](CO)N2Cc1ccccc1F | / | / | / | / | . | / | /
O=C(C[C@H]1C=C[C@H](NS(=O)(=O)c2ccc(F)cc2)[C@@H](CO)O1)NCc1ccc(Cl)c(Cl)c1 | / | / | / | / | . | / | /
C[C@H]1CN([C@@H](C)CO)S(=O)(=O)c2ccc(C3=CCCCC3)cc2O[C@@H]1CN(C)Cc1cccnc1 | / | / | / | / | . | / | /
COc1ccc(Nc2nc3ccc(C)cc3cc2C#N)c(OC)c1 | . | . | . | . | . | . | /
